Values after ≈ are worked out from the molar mass of the structure shown.
Key:
Format in all cases: functional
[1] = test system: Candida albicans; test: Tested for in vitro antifungal activity against Candida albicans TIMM3164
In short: (§1)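 Microplate growth assay in RPMI1640 medium buffered at pH 7.0, incubated at 35 °C. MIC is the lowest test-compound concentration that inhibits fungal growth by 80%.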

[2] = test system: Candida albicans; test: Tested for in vitro antifungal activity against Candida albicans ATCC 64550; in short: as §1
[3] = test system: Aspergillus fumigatus; test: Tested for in vitro antifungal activity against Aspergillus fumigatus ATCC 26430
In short: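 Mould grown in microplates in RPMI1640 buffered at pH 7.0, incubated at 30 °C. MIC is the lowest test-compound concentration that inhibits growth by 80%.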

[4] = test system: Candida albicans; test: Tested for in vitro antifungal activity against Candida albicans ATCC 24433; in short: as §1
[5] = test system: Candida albicans; test: Tested for in vitro antifungal activity against Candida albicans SANK51486; in short: as §1
[6] = test system: Candida parapsilosis; test: Tested for in vitro antifungal activity against Candida parapsilosis ATCC 90018; conditions: Lodderomyces parapsilosis; in short: as §1
[7] = test system: Candida albicans; test: Tested for in vitro antifungal activity against Candida albicans SANK51486 in the presence of horse serum (20%)
In short: (§2)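 RPMI1640 medium buffered at pH 7.0, with 20% horse serum added for the incubation. Microplates incubated at 35 °C. MIC is the lowest concentration giving 80% inhibition of fungal growth.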

[8] = test system: Nakaseomyces glabratus; test: Tested for in vitro antifungal activity against Candida glabrata ATCC 90030; in short: as §1
[9] = test system: Cryptococcus neoformans; test: Tested for in vitro antifungal activity against Cryptococcus neoformans TIMM1855
In short: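 Yeast grown in microplates in yeast nitrogen base buffered at pH 7.0, incubated at 35 °C. MIC is the lowest concentration inhibiting growth by 80%.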

[10] = test system: Candida tropicalis; test: Tested for in vitro antifungal activity against Candida tropicalis ATCC750; in short: as §1
[11] = test system: Candida albicans; test: Tested for in vitro antifungal activity against Candida albicans ATCC 24433 in the presence of horse serum (20%); in short: as §2

| Structure (SMILES) | MIC [1] | MIC [2] | MIC [3] | MIC [4] | MIC [5] | MIC [6] | MIC [7] | MIC [8] | MIC [9] | MIC [10] | MIC [11] |
| --- | --- | --- | --- | --- | --- | --- | --- | --- | --- | --- | --- |
| OC(Cn1cncn1)(Cn1cncn1)c1ccc(F)cc1F [FLUCONAZOLE] | 4 µg/mL (≈ 13.1 µM) | 4 µg/mL (≈ 13.1 µM) | – | – | – | – | – | – | – | – | – |
| C=C(Br)CN1C[C@H](OCC23C[C@@H]4[C@H](C)CC[C@H]4C4(C=O)CC2C=C(C(C)C)C34C(=O)O)O[C@H](C)[C@@H](OC)C1 (stereo not given in full) | 0.031 µg/mL (≈ 0.0521 µM) | 0.031 µg/mL (≈ 0.0521 µM) | > 16 µg/mL | 0.031 µg/mL (≈ 0.0521 µM) | 0.016 µg/mL (≈ 0.0269 µM) | > 16 µg/mL | 0.5 µg/mL | 0.25 µg/mL (≈ 0.42 µM) | 0.25 µg/mL (≈ 0.42 µM) | 0.125 µg/mL (≈ 0.21 µM) | 1 µg/mL |
| C=C(CF)CN1C[C@H](OCC23C[C@@H]4[C@H](C)CC[C@H]4C4(C=O)CC2C=C(C(C)C)C34C(=O)O)O[C@H](C)[C@@H](OC)C1 (stereo not given in full) | ≤ 0.031 µg/mL | ≤ 0.031 µg/mL | > 16 µg/mL | ≤ 0.031 µg/mL | ≤ 0.031 µg/mL | > 16 µg/mL | 0.5 µg/mL | 0.5 µg/mL (≈ 0.913 µM) | 0.25 µg/mL (≈ 0.456 µM) | 0.25 µg/mL (≈ 0.456 µM) | 0.5 µg/mL |
| CO[C@H]1CN(Cc2ccc3c(c2)OCO3)C[C@H](OCC23C[C@@H]4[C@H](C)CC[C@H]4C4(C=O)CC2C=C(C(C)C)C34C(=O)O)O[C@@H]1C (stereo not given in full) | 0.031 µg/mL (≈ 0.0508 µM) | 0.031 µg/mL (≈ 0.0508 µM) | > 16 µg/mL | 0.031 µg/mL (≈ 0.0508 µM) | 0.016 µg/mL (≈ 0.0262 µM) | > 16 µg/mL | 0.5 µg/mL | 0.5 µg/mL (≈ 0.82 µM) | 2 µg/mL (≈ 3.28 µM) | 0.25 µg/mL (≈ 0.41 µM) | 1 µg/mL |
| COc1cccc(CN2C[C@H](OCC34C[C@@H]5[C@H](C)CC[C@H]5C5(C=O)CC3C=C(C(C)C)C45C(=O)O)O[C@H](C)[C@@H](OC)C2)c1 (stereo not given in full) | 0.063 µg/mL (≈ 0.106 µM) | 0.125 µg/mL (≈ 0.21 µM) | > 16 µg/mL | 0.063 µg/mL (≈ 0.106 µM) | ≤ 0.031 µg/mL | > 16 µg/mL | 2 µg/mL | 8 µg/mL (≈ 13.4 µM) | 2 µg/mL (≈ 3.36 µM) | 0.5 µg/mL (≈ 0.839 µM) | 2 µg/mL |
| C=CCCN1C[C@H](OCC23C[C@@H]4[C@H](C)CC[C@H]4C4(C=O)CC2C=C(C(C)C)C34C(=O)O)O[C@H](C)[C@@H](OC)C1 (stereo not given in full) | 0.125 µg/mL (≈ 0.236 µM) | 0.25 µg/mL (≈ 0.472 µM) | > 16 µg/mL | 0.125 µg/mL (≈ 0.236 µM) | 0.063 µg/mL (≈ 0.119 µM) | > 16 µg/mL | – | 4 µg/mL (≈ 7.55 µM) | > 16 µg/mL | 1 µg/mL (≈ 1.89 µM) | – |
| C=CCN1C[C@H](OCC23C[C@@H]4[C@H](C)CC[C@H]4C4(C=O)CC2C=C(C(C)C)C34C(=O)O)O[C@H](C)[C@@H](OC)C1 (stereo not given in full) | 0.063 µg/mL (≈ 0.122 µM) | 0.063 µg/mL (≈ 0.122 µM) | > 16 µg/mL | 0.063 µg/mL (≈ 0.122 µM) | 0.031 µg/mL (≈ 0.0601 µM) | > 16 µg/mL | 0.25 µg/mL | 0.25 µg/mL (≈ 0.485 µM) | > 16 µg/mL | 0.5 µg/mL (≈ 0.97 µM) | 0.25 µg/mL |
| COc1ccc(CN2C[C@H](OCC34C[C@@H]5[C@H](C)CC[C@H]5C5(C=O)CC3C=C(C(C)C)C45C(=O)O)O[C@H](C)[C@@H](OC)C2)cc1 (stereo not given in full) | ≤ 0.063 µg/mL | ≤ 0.063 µg/mL | > 32 µg/mL | ≤ 0.063 µg/mL | ≤ 0.063 µg/mL | > 32 µg/mL | 0.5 µg/mL | 0.25 µg/mL (≈ 0.42 µM) | 2 µg/mL (≈ 3.36 µM) | 0.25 µg/mL (≈ 0.42 µM) | 1 µg/mL |
| CO[C@H]1CN(CC=C(C)C)C[C@H](OCC23C[C@@H]4[C@H](C)CC[C@H]4C4(C=O)CC2C=C(C(C)C)C34C(=O)O)O[C@@H]1C (stereo not given in full) | 0.25 µg/mL (≈ 0.46 µM) | 0.5 µg/mL (≈ 0.92 µM) | > 16 µg/mL | 0.25 µg/mL (≈ 0.46 µM) | 0.125 µg/mL (≈ 0.23 µM) | > 16 µg/mL | 1 µg/mL | 16 µg/mL (≈ 29.4 µM) | > 16 µg/mL | 2 µg/mL (≈ 3.68 µM) | 2 µg/mL |
| C=C(Cl)CN1C[C@H](OCC23C[C@@H]4[C@H](C)CC[C@H]4C4(C=O)CC2C=C(C(C)C)C34C(=O)O)O[C@H](C)C1 (stereo not given in full) | 0.031 µg/mL (≈ 0.0613 µM) | 0.031 µg/mL (≈ 0.0613 µM) | > 16 µg/mL | 0.031 µg/mL (≈ 0.0613 µM) | 0.016 µg/mL (≈ 0.0316 µM) | 8 µg/mL (≈ 15.8 µM) | 0.25 µg/mL | 0.125 µg/mL (≈ 0.247 µM) | 16 µg/mL (≈ 31.6 µM) | 0.125 µg/mL (≈ 0.247 µM) | 0.5 µg/mL |
| CO[C@H]1CN(CC2=CCCCC2)C[C@H](OCC23C[C@@H]4[C@H](C)CC[C@H]4C4(C=O)CC2C=C(C(C)C)C34C(=O)O)O[C@@H]1C (stereo not given in full) | 0.125 µg/mL (≈ 0.219 µM) | 0.125 µg/mL (≈ 0.219 µM) | > 16 µg/mL | 0.125 µg/mL (≈ 0.219 µM) | 0.063 µg/mL (≈ 0.111 µM) | > 16 µg/mL | 4 µg/mL | 4 µg/mL (≈ 7.02 µM) | 8 µg/mL (≈ 14 µM) | 1 µg/mL (≈ 1.76 µM) | 8 µg/mL |
| CO[C@H]1CN(Cc2ccc(C)cc2)C[C@H](OCC23C[C@@H]4[C@H](C)CC[C@H]4C4(C=O)CC2C=C(C(C)C)C34C(=O)O)O[C@@H]1C (stereo not given in full) | 0.125 µg/mL (≈ 0.216 µM) | 0.125 µg/mL (≈ 0.216 µM) | > 16 µg/mL | 0.063 µg/mL (≈ 0.109 µM) | ≤ 0.031 µg/mL | > 16 µg/mL | 2 µg/mL | 2 µg/mL (≈ 3.45 µM) | > 16 µg/mL | 1 µg/mL (≈ 1.72 µM) | 8 µg/mL |
| CO[C@H]1CN(Cc2ccc(C(F)(F)F)cc2)C[C@H](OCC23C[C@@H]4[C@H](C)CC[C@H]4C4(C=O)CC2C=C(C(C)C)C34C(=O)O)O[C@@H]1C (stereo not given in full) | 0.5 µg/mL (≈ 0.789 µM) | 1 µg/mL (≈ 1.58 µM) | > 32 µg/mL | 0.5 µg/mL (≈ 0.789 µM) | 0.25 µg/mL (≈ 0.394 µM) | > 32 µg/mL | 16 µg/mL | 8 µg/mL (≈ 12.6 µM) | > 32 µg/mL | 2 µg/mL (≈ 3.16 µM) | 32 µg/mL |
| C/C=C/C=C\C(=O)O[C@H]1[C@H](O)[C@H](OCC23C[C@@H]4[C@H](C)CC[C@H]4C4(C=O)CC2C=C(C(C)C)C34C(=O)O)O[C@H](C)[C@H]1OC (stereo not given in full) | 0.5 µg/mL (≈ 0.852 µM) | 0.5 µg/mL (≈ 0.852 µM) | > 4 µg/mL | 0.5 µg/mL (≈ 0.852 µM) | 0.25 µg/mL (≈ 0.426 µM) | > 4 µg/mL | – | > 4 µg/mL | 0.25 µg/mL (≈ 0.426 µM) | 0.5 µg/mL (≈ 0.852 µM) | 4 µg/mL |
| CO[C@H]1CN(Cc2ccccc2)C[C@H](OCC23C[C@@H]4[C@H](C)CC[C@H]4C4(C=O)CC2C=C(C(C)C)C34C(=O)O)O[C@@H]1C (stereo not given in full) | 0.125 µg/mL (≈ 0.221 µM) | ≤ 0.063 µg/mL | > 32 µg/mL | ≤ 0.063 µg/mL | ≤ 0.063 µg/mL | > 32 µg/mL | 0.5 µg/mL | 0.5 µg/mL (≈ 0.884 µM) | 4 µg/mL (≈ 7.07 µM) | 0.25 µg/mL (≈ 0.442 µM) | 1 µg/mL |
| CO[C@H]1CN(Cc2ccc(C#N)cc2)C[C@H](OCC23C[C@@H]4[C@H](C)CC[C@H]4C4(C=O)CC2C=C(C(C)C)C34C(=O)O)O[C@@H]1C (stereo not given in full) | 0.063 µg/mL (≈ 0.107 µM) | 0.063 µg/mL (≈ 0.107 µM) | > 16 µg/mL | 0.063 µg/mL (≈ 0.107 µM) | ≤ 0.031 µg/mL | > 16 µg/mL | 1 µg/mL | 2 µg/mL (≈ 3.39 µM) | 8 µg/mL (≈ 13.5 µM) | 0.5 µg/mL (≈ 0.846 µM) | 2 µg/mL |
| C=C(C)CN1C[C@H](OCC23C[C@@H]4[C@H](C)CC[C@H]4C4(C=O)CC2C=C(C(C)C)C34C(=O)O)O[C@H](C)[C@@H](OC)C1 (stereo not given in full) | 0.031 µg/mL (≈ 0.0585 µM) | 0.031 µg/mL (≈ 0.0585 µM) | > 16 µg/mL | 0.031 µg/mL (≈ 0.0585 µM) | 0.016 µg/mL (≈ 0.0302 µM) | > 16 µg/mL | 0.25 µg/mL | 0.25 µg/mL (≈ 0.472 µM) | 0.25 µg/mL (≈ 0.472 µM) | 0.125 µg/mL (≈ 0.236 µM) | 0.5 µg/mL |
